The subject of assay [1] is Mesenchymal stem cells. The assay is described as follows: Induction of osteogenesis differentiation in human Mesenchymal stem cells at 1 uM incubated for 21 days by Alizarin Red S staining-based microscopic analysis. It is filed as functional, cell-based. The note with it: time 21.0 day.
Assay [2] deals with Mesenchymal stem cells. As to the kind of experiment: Induction of osteogenesis differentiation in human Mesenchymal stem cells at 10 uM incubated for 21 days by Alizarin Red S staining-based microscopic analysis. The note with it: time 21.0 day. It is filed as functional, cell-based.
Assay [3] deals with Mesenchymal stem cells. As to the kind of experiment: Induction of adipogenesis differentiation in human Mesenchymal stem cells at 10 uM incubated for 21 days by […] staining-based microscopic analysis. The note with it: time 21.0 day. It is filed as functional, cell-based.
The subject of assay [4] is Mesenchymal stem cells. The assay is described as follows: Induction of adipogenesis differentiation in human Mesenchymal stem cells at 1 uM incubated for 21 days by […] staining-based microscopic analysis. It is filed as functional, cell-based. The note with it: time 21.0 day.
For assay [5], the system named is Mesenchymal stem cells. The assay is described as follows: Induction of osteogenesis differentiation in human Mesenchymal stem cells at 20 uM incubated for 21 days by Alizarin Red S staining-based microscopic analysis. The class given is functional, cell-based. The note with it: time 21.0 day.
Assay [6] has as its system Mesenchymal stem cells. As to the kind of experiment: Induction of adipogenesis differentiation in human Mesenchymal stem cells at 20 uM incubated for 21 days by […] staining-based microscopic analysis. The note with it: time 21.0 day. It is filed as functional, cell-based.
For assay [7], the target named is T1, Peroxisome proliferator-activated receptor alpha (Homo sapiens) (UniProt Q07869).
T1 sequence (whole entry): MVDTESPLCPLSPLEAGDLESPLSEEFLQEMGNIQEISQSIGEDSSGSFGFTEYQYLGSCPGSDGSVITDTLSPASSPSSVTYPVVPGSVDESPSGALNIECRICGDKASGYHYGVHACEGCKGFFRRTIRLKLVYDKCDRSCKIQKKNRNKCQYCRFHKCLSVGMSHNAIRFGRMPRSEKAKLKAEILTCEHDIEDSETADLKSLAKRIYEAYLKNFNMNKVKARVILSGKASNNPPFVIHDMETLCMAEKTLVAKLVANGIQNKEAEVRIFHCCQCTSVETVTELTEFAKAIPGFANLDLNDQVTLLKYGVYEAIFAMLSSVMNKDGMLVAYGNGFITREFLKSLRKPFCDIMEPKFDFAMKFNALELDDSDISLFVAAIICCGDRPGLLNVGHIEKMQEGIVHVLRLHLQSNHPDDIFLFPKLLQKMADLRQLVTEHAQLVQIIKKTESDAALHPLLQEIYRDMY
As to the kind of experiment: Agonist activity at human PPARalpha transfected in COS-7 cells assessed maximum luciferase activity measured after 24 hrs by cell based luciferase transactivation assay relative to gemfibrozil. The note with it: filed as agonist. The method, boiled down: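 Transient transfection of COS-7 cells with human PPARα, PPARγ or PPARδ plus luciferase reporter; constitutive Renilla luciferase also read. […] Three or more independent experiments in triplicate (N ≥ 9).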

Assay [8] addresses T2, Peroxisome proliferator-activated receptor alpha (Homo sapiens, UniProt Q07869).
T2 sequence (Q07869 whole entry): T1 sequence (whole entry)
The assay is described as follows: Agonist activity at human PPARalpha transfected in COS-7 cells assessed luciferase activity measured after 24 hrs by cell based luciferase transactivation assay. The note with it: read-out: EC50. Put shortly: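 Transient transfection of COS-7 cells with human PPARα, PPARγ or PPARδ plus luciferase reporter; constitutive Renilla luciferase also read. Three or more independent experiments in triplicate (N ≥ 9).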

For 25 molecules, Activity, Emax and EC50 results are on record in ChEMBL document CHEMBL5032493, “Synthesis and Evaluation of PPARδ Agonists That Promote Osteogenesis in a Human Mesenchymal Stem Cell Culture and in a Mouse Model of Human Osteoporosis” (J Med Chem, 2021).

SMILES strings stand for the structures. The source made the active and inactive calls. The rule behind the calls is not given here.

`Cc1nc(-c2ccccc2)sc1CSc1ccc(/C=C/C(=O)O)cc1`: the outcome in the assay with Mesenchymal stem cells [1], in the assay with Mesenchymal stem cells [3] and in the assay with Mesenchymal stem cells [4] was Active. Also, the outcome in the assay on Mesenchymal stem cells [2] was inactive.
Consider `Cc1nc(-c2ccc(C(F)(F)F)cc2)sc1CN(C)c1ccc(/C=C/C(=O)O)c(C(C)C)c1`, for which the result in the assay with Mesenchymal stem cells [1], in the assay on Mesenchymal stem cells [2] and with Mesenchymal stem cells [5] was Active. In addition, the result in the assay on Mesenchymal stem cells [3], in the assay with Mesenchymal stem cells [6] and in the assay with Mesenchymal stem cells [4] was inactive.
In turn, `CN(CCOc1ccc(CC2SC(=O)NC2=O)cc1)c1ccccn1` (stereo not drawn) came in with an Emax in assay [7] of over 120%. The result in the assay with Mesenchymal stem cells [3] and in the assay with Mesenchymal stem cells [4] was Active.
Consider `COC(=O)/C=C/c1ccc(OCc2sc(-c3cccc(C(F)(F)F)c3)nc2C)cc1`, for which the result with Mesenchymal stem cells [1] was inactive. Besides, the result with Mesenchymal stem cells [4] was Active.
Take `COC(=O)/C=C/c1ccc(OCc2sc(-c3ccc(C(F)(F)F)cc3)nc2C)cc1`: the outcome in the assay on Mesenchymal stem cells [1] was inactive. The result in the assay on Mesenchymal stem cells [4] was Active.
`Cc1nc(-c2ccccc2)sc1CNc1ccc(/C=C/C(=O)O)cc1`: the outcome in the assay with Mesenchymal stem cells [1], in the assay on Mesenchymal stem cells [3] and with Mesenchymal stem cells [4] was Active. The result in the assay with Mesenchymal stem cells [2] was inactive.
By EC50 is commonly meant the midpoint of the concentration-response curve. As for `Cc1ccc(C)c(OCCCC(C)(C)C(=O)O)c1` [GEMFIBROZIL], the EC50 in assay [8] came out at 11.8 µM. The Emax in assay [7] amounted to 110%.
For the molecule `Cc1nc(-c2cccc(C(F)(F)F)c2)sc1COc1ccc(/C=C/C(=O)O)cc1`, the result in the assay with Mesenchymal stem cells [1] and with Mesenchymal stem cells [4] was Active.
As for `CCCN(Cc1sc(-c2ccc(C(F)(F)F)cc2)nc1C)c1ccc(/C=C/C(=O)O)cc1`, the result in the assay with Mesenchymal stem cells [1], with Mesenchymal stem cells [2], in the assay on Mesenchymal stem cells [3] and in the assay on Mesenchymal stem cells [6] was Active. In addition, the outcome in the assay on Mesenchymal stem cells [5] and with Mesenchymal stem cells [4] was inactive.
Consider `Cc1nc(-c2ccc(C(F)(F)F)c(F)c2)sc1CN(C)c1ccc(/C=C/C(=O)O)cc1`, for which the outcome with Mesenchymal stem cells [1] and with Mesenchymal stem cells [6] was Active. The result in the assay on Mesenchymal stem cells [2], with Mesenchymal stem cells [5], in the assay with Mesenchymal stem cells [3] and in the assay with Mesenchymal stem cells [4] was inactive.
As to `Cc1nc(-c2ccccc2)sc1CN(C)c1ccc(/C=C/C(=O)O)cc1`, the outcome in the assay with Mesenchymal stem cells [1], in the assay with Mesenchymal stem cells [3] and with Mesenchymal stem cells [6] was Active. Also, the result in the assay with Mesenchymal stem cells [2], in the assay with Mesenchymal stem cells [5] and with Mesenchymal stem cells [4] was inactive.
`Cc1nc(-c2cccc(C(F)(F)F)c2)sc1CNc1ccc(/C=C/C(=O)O)cc1`: the outcome with Mesenchymal stem cells [1], with Mesenchymal stem cells [2] and in the assay with Mesenchymal stem cells [5] was inactive. Moreover, the outcome in the assay on Mesenchymal stem cells [3], in the assay with Mesenchymal stem cells [6] and in the assay with Mesenchymal stem cells [4] was Active.
On to `Cc1nc(-c2ccccc2)sc1COc1ccc(/C=C/C(=O)O)cc1`, for which the result with Mesenchymal stem cells [1] and with Mesenchymal stem cells [2] was inactive. Besides, the result in the assay on Mesenchymal stem cells [3] and in the assay on Mesenchymal stem cells [4] was Active.
Turning to `Cc1nc(-c2cccc(C(F)(F)F)c2)sc1CSc1ccc(/C=C/C(=O)O)cc1`, the outcome in the assay on Mesenchymal stem cells [1], in the assay with Mesenchymal stem cells [3] and in the assay with Mesenchymal stem cells [6] was Active. Moreover, the outcome in the assay on Mesenchymal stem cells [2], in the assay with Mesenchymal stem cells [5] and with Mesenchymal stem cells [4] was inactive.
For the molecule `Cc1nc(-c2ccc(C(F)(F)F)c(F)c2)sc1CN(C(=O)OC(C)(C)C)c1ccc(/C=C/C(=O)O)cc1`, the outcome in the assay on Mesenchymal stem cells [1], in the assay with Mesenchymal stem cells [3] and in the assay on Mesenchymal stem cells [6] was Active. The result in the assay with Mesenchymal stem cells [2], with Mesenchymal stem cells [5] and in the assay with Mesenchymal stem cells [4] was inactive.
With `Cc1nc(-c2ccc(C(F)(F)F)c(F)c2)sc1CNc1ccc(/C=C/C(=O)O)cc1`, the outcome in the assay on Mesenchymal stem cells [1], in the assay with Mesenchymal stem cells [3] and in the assay on Mesenchymal stem cells [6] was Active. The result in the assay on Mesenchymal stem cells [2], with Mesenchymal stem cells [5] and with Mesenchymal stem cells [4] was inactive.
Regarding `Cc1cc(/C=C/C(=O)O)ccc1N(C)Cc1sc(-c2ccc(C(F)(F)F)cc2)nc1C`, the result in the assay with Mesenchymal stem cells [1], with Mesenchymal stem cells [2] and in the assay with Mesenchymal stem cells [5] was Active. Also, the result in the assay on Mesenchymal stem cells [3], in the assay on Mesenchymal stem cells [6] and in the assay with Mesenchymal stem cells [4] was inactive.
For the molecule `Cc1nn(-c2ccc(C(F)(F)F)cc2)nc1CNc1ccc(/C=C/C(=O)O)cc1`, the result in the assay on Mesenchymal stem cells [1], with Mesenchymal stem cells [2], with Mesenchymal stem cells [5], with Mesenchymal stem cells [3], in the assay with Mesenchymal stem cells [6] and in the assay on Mesenchymal stem cells [4] was Active.
Regarding `Cc1nc(-c2ccc(C(F)(F)F)cc2)sc1CN(Cc1sc(-c2ccc(C(F)(F)F)cc2)nc1C)c1ccc(/C=C/C(=O)O)cc1`, in the assay with Mesenchymal stem cells [1], the outcome was Active. Moreover, the result in the assay on Mesenchymal stem cells [2], with Mesenchymal stem cells [3] and in the assay with Mesenchymal stem cells [4] was inactive.
With `Cc1nc(-c2ccc(C(F)(F)F)cc2)sc1CN(c1ccc(/C=C/C(=O)O)cc1)C(C)C`, the outcome with Mesenchymal stem cells [1], in the assay on Mesenchymal stem cells [2] and with Mesenchymal stem cells [5] was Active. Further, the outcome in the assay with Mesenchymal stem cells [3], with Mesenchymal stem cells [6] and in the assay on Mesenchymal stem cells [4] was inactive.
In the case of `CCN(Cc1sc(-c2ccc(C(F)(F)F)cc2)nc1C)c1ccc(/C=C/C(=O)O)cc1`, the result with Mesenchymal stem cells [1], in the assay on Mesenchymal stem cells [2], in the assay on Mesenchymal stem cells [5], with Mesenchymal stem cells [3], in the assay with Mesenchymal stem cells [6] and with Mesenchymal stem cells [4] was Active.
Consider `CCc1cc(N(C)Cc2sc(-c3ccc(C(F)(F)F)cc3)nc2C)ccc1/C=C/C(=O)O`, for which the outcome with Mesenchymal stem cells [1], in the assay with Mesenchymal stem cells [2], with Mesenchymal stem cells [5], in the assay with Mesenchymal stem cells [3], with Mesenchymal stem cells [6] and with Mesenchymal stem cells [4] was Active.
`Cc1nc(-c2cccc(C(F)(F)F)c2)sc1CN(C)c1ccc(/C=C/C(=O)O)cc1`: the result in the assay with Mesenchymal stem cells [1], in the assay on Mesenchymal stem cells [3] and in the assay with Mesenchymal stem cells [6] was Active. Moreover, the result with Mesenchymal stem cells [2], with Mesenchymal stem cells [5] and in the assay on Mesenchymal stem cells [4] was inactive.
Consider `Cc1nn(-c2ccc(C(F)(F)F)cc2)nc1CN(C)c1ccc(/C=C/C(=O)O)cc1`, for which the result in the assay on Mesenchymal stem cells [1], in the assay on Mesenchymal stem cells [2] and in the assay on Mesenchymal stem cells [5] was Active. Further, the result in the assay on Mesenchymal stem cells [3], with Mesenchymal stem cells [6] and with Mesenchymal stem cells [4] was inactive.
Consider `Cc1sc(-c2ccc(C(F)(F)F)cc2)nc1CN(C)c1ccc(/C=C/C(=O)O)cc1`, for which the result with Mesenchymal stem cells [1] and in the assay on Mesenchymal stem cells [2] was Active. The result in the assay on Mesenchymal stem cells [5], with Mesenchymal stem cells [3], with Mesenchymal stem cells [6] and in the assay on Mesenchymal stem cells [4] was inactive.
